Source: PubChem
This excerpt belongs to a sample that is enriched for hits.
H69AR inhibit = proliferation blockers of H69AR lung cancer cells, primary screen, cell-based, human, 86K library; viability, % at 10 µM; 6% of 85,000 active; H69AR lung tumor viability, ATP luminescence, 72 h; active compounds read low; AID 598, 2007;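 active means viability at or below 40%; inactive means viability above 40%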;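 further: multidrug resistant small cell line overexpressing MRP-1 efflux transporter; 100% = mean luminescence of untreated control wells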
HUVEC prolif 384 = inhibitors of HUVEC proliferation, primary screen, cell-based, 384-well; 1.1% of 86,000 active; viability, % at 10 µM (by protocol); CellTiter-Glo luminescence, 72 h; active compounds read low;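 active means viability at or below 30%; inactive means viability above 30%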;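 further: 100% = median luminescence of DMSO-only cell control wells on each plate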
PTEN del growth = growth suppression of PTEN-null HCT116, primary screen, cell-based, CellTiter-Glo. HCT116 PTEN-null viability, 60 h; active compounds read low. viability, % at 10 µM. 1.2% of 140,000 active. AID 827, 2007;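 active means viability at or below a set limit, 4 SD under the median of all tested compounds, cut at about 3.7% in these data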;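 further: PTEN knockout HCT116 line with beta catenin targeted HCT116 as companion control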
HCT116 bCat-KO = primary screen for growth suppressors in beta-catenin knockout HCT116 cells (colon tumor, human) | HCT116 beta-catenin knockout viability, CellTiter-Glo, 60 h; active compounds read low | AID 818, 2007 | 1.5% of 140,000 active | viability, % at 10 µM;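 active means viability at or under a set limit, the compound median less 4 SD, cut at about 6% in these data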;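 further: 0% = Hyamine 1622 control at 20 µM and 100% = untreated cell control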
Fibroblast inh = antiproliferative effect on LL 47 fibroblasts – human, LL 47 cells, CellTiter-Glo luminescence, primary screen | 1.1% of 85,000 active | viability, % at 10 µM | LL 47 human lung fibroblast viability, ATP luminescence; active compounds read low;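 active means viability at or below 50% in the single dose screen; inactive means viability above 50%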;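 further: compound exposure lasted 72 h before the ATP readout; 100% = median luminescence of untreated cell-only wells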
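Material: human lung fibroblast line LL 47, low passage; Evaluation: viability percentage against median untreated-cell control; Buffer or medium: 15% FBS in IMEM; Incubation: 72 h compound exposure at 37 °C after overnight plating; Dosing: 0.1% DMSO in all compound wells; Measured by: CellTiter-Glo luminescence.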
* hit, by the source's call; nt = no result shown.

SMILES	H69AR inhibit	HUVEC prolif 384	PTEN del growth	HCT116 bCat-KO	Fibroblast inh
CCC1CCCCN1c1nc(-c2ccncc2)nc2ccccc12 (stereo not drawn)	17*	43	61	52	89
CC(=O)Oc1cc2c(cc1Cl)C1(CC(c3ccccc3Cl)O2)CC(C)(C)NC(=S)N1 (stereo not drawn)	32*	79	2.0*	2.0*	92
NC(=O)NC(c1ccccc1)c1cccc2ccccc12 (stereo not drawn)	96	97	104	122	95
Cc1cc(NC(=O)CSc2nnc(-c3ccc4c(c3)OCCO4)o2)no1	2.4*	99	99	92	98
CN(C)c1ccc(NC2=C(Cl)C(=O)c3ccccc3C2=O)cc1	nt	nt	1.5*	1.6*	nt
O=C(Cn1c(COc2ccccc2)nc2ccccc21)Nc1cc(Cl)cc(Cl)c1	nt	nt	62	74	nt
Cc1ccc2nc(NC(=O)CSc3nc4ccccc4o3)sc2c1	97	104	96	92	104
Cc1ccc(-c2noc(C3CCCN(S(=O)(=O)c4ccc5ccccc5c4)C3)n2)o1 (stereo not drawn)	55	104	76	104	109
Cc1ccc(C(=O)Nc2sc(C(=O)N(C)C)c(C)c2C#N)cc1	nt	nt	108	101	nt
COc1ccc(-n2nnnc2SCC(=O)Nc2ccc3c(c2)OCCO3)cc1OC	21*	91	87	77	99
COc1cc(Nc2nnc(C)s2)c(Cl)cc1Cl	91	104	102	116	111
CCOc1ccc(N(CC(=O)Nc2ccc(C)c(C)c2)S(=O)(=O)c2c(C)noc2C)cc1	48	67	27	29	90
O=C(NCC12CC3CC(CC(C3)C1)C2)c1nn2c(c1Cl)NC(c1ccco1)CC2C(F)(F)F (stereo not drawn)	65	92	73	92	78
Cc1nc2cc(N3CCCCC3)c(NC(=O)c3ccncc3)cc2c(=O)n1Cc1ccccc1	nt	nt	4	4.4*	nt
Cc1ccc2nc3c(cc2c1)c(NC(=O)c1ccccn1)nn3CC(C)C	91	79	74	76	98
CCOC(=O)N1CCN(C2CC(=O)N(c3ccc(F)cc3)C2=O)CC1 (stereo not drawn)	112	102	103	94	96
COc1ccc(-c2cc(-c3ccc(OC)cc3)nc(-c3ccc4c(c3)NC(=O)CO4)c2)cc1	nt	nt	2.4*	2.7*	nt
O=C(c1ccc(Cn2c(=O)[nH]c3ccccc3c2=O)cc1)N1CCN(c2ccc(Cl)cc2)CC1	36*	68	15	16	111
Cc1ccc(N2C(=O)c3ccc(C(=O)O)cc3C2=O)c(C)c1	nt	nt	92	100	nt
Cc1ccc(-c2nn3c(C)nnc3s2)cc1NC(=O)c1ccc(Br)o1	85	79	86	85	103
CCOC(=O)N1CCC(NC(=O)c2ccc3c(c2)N(C)CCS3)CC1	37*	84	91	97	94
CCOC(=O)c1cc2sc(C)cc2n1CC(=O)NCCc1ccccc1	27*	82	96	84	101
CC1(C)Cc2c(C#N)c(OCC(=O)c3ccc(Cl)cc3)nc(-c3ccco3)c2CO1	58	60	75	86	42*
CCc1nnc(NS(=O)(=O)c2ccc(NS(=O)(=O)c3ccc(NC(C)=O)cc3)cc2)s1	nt	nt	103	101	nt
COC1=C(N)C(=O)c2nc(-c3nc(C(=O)O)c(C)c(-c4ccc(OC)c(OC)c4O)c3N)ccc2C1=O	nt	nt	2.0*	2.3*	nt
SMILES	H69AR inhibit	HUVEC prolif 384	PTEN del growth	HCT116 bCat-KO	Fibroblast inh
NC(N)=N/N=C/c1ccc(OCc2ccccc2Cl)cc1	nt	nt	0.9*	0.9*	nt
COc1ccc2sc3c(=O)[nH]c4ccccc4c3c2c1	nt	nt	29	31	nt
O=C1C(=O)c2ccc(-c3ccccc3)cc2-c2ccccc21	1.5*	2.2*	0.1*	0.1*	2.7*
O=C(Nc1ccccc1C(F)(F)F)c1ccc(F)c(S(=O)(=O)N2CCOCC2)c1	92	94	96	93	96
N=C1S/C(=C\c2ccc(-c3cccc(Cl)c3)o2)C(=O)N1c1nccs1	nt	nt	2.9*	5.4*	nt
Cc1ccc(-c2nn(C)c(=O)c3ccccc23)cc1CNC(=O)CN1CCOCC1	64	101	91	93	94
COc1ccc(C2C(C(=O)OC3CCCCC3)=C(C)Nc3nnnn32)c(OC)c1OC (stereo not drawn)	7.3*	100	69	66	93
O=C(C1CCCO1)N1CCN(C(=S)Nc2ccc(Cl)c(Cl)c2)CC1 (stereo not drawn)	nt	nt	96	88	nt
CC1=NN(c2ccccc2)C(=O)/C1=C/C=C/c1ccccc1	nt	nt	3.2*	3.4*	nt
CCOc1ccccc1CNC(=O)C1CCC(=O)N1C(C)C (stereo not drawn)	103	98	94	96	nt
CCOC(=O)c1ccc(N2Cc3ccccc3C2=N)cc1	nt	nt	98	93	nt
Cc1cc(C)nc(-n2nc(C)cc2NC(=O)CN2CCc3ccccc3C2)n1	6.4*	82	2.7*	5.1*	83
Oc1[nH]c2ccccc2c1C=Nc1ccc2c(c1)OCO2	nt	nt	81	77	nt
Cc1nc(NCCN2CCOCC2)c2nnn(Cc3ccccc3Cl)c2n1	87	119	98	97	99
COc1cccc(NS(=O)(=O)c2c(C)cc(C)cc2C)c1	93	90	81	88	96
CCOC(=O)c1c(NC(=O)C2COc3ccccc3O2)sc2c1CC(C)(C)NC2(C)C (stereo not drawn)	nt	nt	0.7*	2.3*	nt
CCOc1ccc(-n2c(=O)cc(N3CCN(c4ccc(F)cc4)CC3)[nH]c2=O)cc1	102	90	87	86	97
N#Cc1nc(-c2cccs2)oc1NCC1CCCO1 (stereo not drawn)	96	106	98	96	100
CNc1ccc(Br)cc(C(=O)/C=C/c2ccc(OC)cc2)c1=O	nt	nt	37	48	nt
O=C(Nc1ccc(C(=O)N2CCCCC2)cc1)c1ccc(Br)cc1	nt	nt	74	80	nt
COc1ccccc1NC(=O)Cn1nnc(-c2ccccc2NC(=O)c2cccs2)n1	30*	49	55	29	87
CCn1c(NCc2cc(OC)ccc2OC)nc2ccccc21	nt	90	85	88	89
N=c1c(S(=O)(=O)c2ccccc2)cc2c(=O)n3ccccc3nc2n1CCN1CCOCC1	73	91	nt	nt	103
Cc1ccccc1S(=O)(=O)NC1OC(=O)C(Cl)=C1Cl (stereo not drawn)	7.1*	100	107	101	96
COC(=O)c1c(C)n(-c2ccc(OC)cc2)c2ccc(O)cc12	18*	18*	43	91	79
CCC(=O)N1c2ccc(S(=O)(=O)CCC(=O)N3CCn4c3nc3ccccc34)cc2CC1C (stereo not drawn)	1.9*	88	81	67	44*
Cc1nnc(-c2ccccc2)c(=O)n1/N=C/c1c(O)ccc2ccccc12	nt	nt	4	4.5*	nt
Cc1n[nH]c(C)c1N1C(=O)c2cccc3c(Br)ccc(c23)C1=O	95	71	57	4.8*	93
